Test results as given in ChEMBL document CHEMBL2321845, “Discovery of 4-Aryl-2-benzoyl-imidazoles as tubulin polymerization inhibitor with potent antiproliferative properties” (J Med Chem, 2013).

Columns and labels:
[1] = Cytotoxicity against human MDA-MB-435/LCC6MDR1 cells assessed as growth inhibition after 48 hrs by SRB assay; type: functional, cell-based, MDA-MB-435/LCC6 MDR1
[2] = Cytotoxicity against human WM164 cells assessed as growth inhibition after 48 hrs by SRB assay; type: functional, cell-based; details: WM164, 48 h
Method in brief: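 Melanoma cells from ATCC, grown in DMEM with 10% FBS at 37°C under 5% CO2. Seeded at 1000–5000 cells/well according to growth rate and exposed to a range of compound concentrations for 48 h, in three to five replicates. Cells were fixed with 10% TCA, stained with 0.4% SRB and read at 540 nm. IC50 (50% growth inhibition versus untreated control) was taken from nonlinear regression of % survival against concentration.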

PPC-1 = assay: Cytotoxicity against human PPC1 cells assessed as growth inhibition after 96 hrs by SRB assay; type: functional, cell-based; details: PPC-1, 96 h
Method in brief: (§1)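 Plated at 1000–5000 cells/well depending on growth rate and treated with graded compound concentrations for 96 h, three to five replicates. Cell number was measured by SRB: 10% TCA fixation, 0.4% SRB staining, absorbance at 540 nm. IC50 relative to untreated control came from a nonlinear regression fit.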

LNCaP = assay: Cytotoxicity against human LNCAP cells assessed as growth inhibition after 96 hrs by SRB assay; type: functional, cell-based; method in brief: as §1
DU-145 = assay: Cytotoxicity against human DU145 cells assessed as growth inhibition after 96 hrs by SRB assay; type: functional, cell-based
A-375 = assay: Cytotoxicity against human A375 cells assessed as growth inhibition after 48 hrs by SRB assay; type: functional, cell-based; details: A-375, 48 h
Method in brief: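 Melanoma cells from ATCC, grown in DMEM with 10% FBS at 37°C under 5% CO2. Seeded at 1000–5000 cells/well according to growth rate and exposed to a range of compound concentrations for 48 h, in three to five replicates. Cells were fixed with 10% TCA, stained with 0.4% SRB and read at 540 nm.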

MDA-MB-435 = assay: Cytotoxicity against human MDA-MB-435 cells assessed as growth inhibition after 48 hrs by SRB assay; type: functional, cell-based; details: MDA-MB-435, 48 h
PC-3 [3] = assay: Cytotoxicity against human PC3 cells assessed as growth inhibition after 96 hrs by SRB assay; type: functional, cell-based; details: PC-3, 96 h; method in brief: as §1
PC-3 [4] = assay: Cell cycle arrest in human PC3 cells assessed as accumulation at G2/M phase after 24 hrs by propidium iodide staining based FACS analysis (reference value: 18%); type: functional
[5] = Homo sapiens, MDA-MB-435/LCC6 MDR1, 48 h

Compound	IC50 [1, 5]	IC50 [2]	IC50 (PPC-1)	IC50 (LNCaP)	IC50 (DU-145; Homo sapiens, DU-145, 96 h)	IC50 (A-375)	IC50 (MDA-MB-435)	IC50 (PC-3 [3])	IC50 ([1]; mda-mb-435/lcc6 mdr1)	IC50 (DU-145; du-145)	Activity (PC-3 [4])	Activity (PC-3 [4]; record 2)
COc1cc(-c2c[nH]c(C(=O)c3ccccc3)n2)cc(OC)c1OC	5770 nM	1270 nM	408 nM	195 nM	1300 nM	1020 nM	4610 nM	632 nM	–	–	–	–
COc1cc(C(=O)c2c[nH]c(-c3ccc(C)cc3)n2)cc(OC)c1OC	–	–	–	–	–	–	–	–	11 nM	11 nM	–	–
COc1ccc(-c2c[nH]c(C(=O)c3cc(OC)c(OC)c(OC)c3)n2)cc1	59 nM	41 nM	54 nM	–	210 nM	33 nM	55 nM	61 nM	–	–	–	–
Cc1ccc(C(=O)c2nc(-c3ccc(C)cc3)c[nH]2)cc1	3270 nM	3690 nM	2400 nM	3760 nM	6540 nM	2540 nM	3020 nM	5160 nM	–	–	–	–
COc1cc(C(=O)c2nc(-c3ccc(N(C)C)cc3)c[nH]2)cc(OC)c1OC	162 nM	129 nM	120 nM	96 nM	263 nM	141 nM	200 nM	118 nM	–	–	–	–
CN(C)c1ccc(C(=O)c2nc(-c3ccc(N(C)C)cc3)c[nH]2)cc1	> 50000 nM	> 50000 nM	–	–	–	> 50000 nM	> 50000 nM	–	–	–	–	–
COc1cc(C(=O)c2nc(-c3ccccc3)cn2Cc2ccccc2)cc(OC)c1OC	156 nM	34 nM	77 nM	66 nM	160 nM	104 nM	94 nM	72 nM	–	–	–	–
CCCc1[nH]c(C(=O)c2cc(OC)c(OC)c(OC)c2)nc1-c1ccccc1	14300 nM	19600 nM	11400 nM	3090 nM	16400 nM	37000 nM	30500 nM	12400 nM	–	–	–	–
COc1cc(C(=O)c2nc(-c3ccccc3)cn2-c2cccs2)cc(OC)c1OC	27 nM	8 nM	–	–	–	20 nM	25 nM	–	–	–	–	–
COc1cc(C(=O)c2c[nH]c(-c3ccc(C(C)C)cc3)n2)cc(OC)c1OC	250 nM	–	173 nM	171 nM	482 nM	–	312 nM	136 nM	–	–	–	–
COc1ccc(C(=O)c2nc(-c3ccc(OC)cc3)c[nH]2)cc1	> 50000 nM	> 50000 nM	38200 nM	6420 nM	9840 nM	> 50000 nM	> 50000 nM	23400 nM	–	–	–	–
O=C(c1ccccc1)c1nc(-c2ccccc2)c[nH]1	> 50000 nM	> 50000 nM	> 50000 nM	> 50000 nM	> 50000 nM	> 50000 nM	> 50000 nM	> 50000 nM	–	–	–	–
COc1cc(C(=O)c2nc(-c3ccc(Cl)cc3)c[nH]2)cc(OC)c1OC	75 nM	63 nM	51 nM	22 nM	125 nM	51 nM	106 nM	64 nM	–	–	–	–
O=C(c1ccc(Cl)cc1)c1nc(-c2ccc(Cl)cc2)c[nH]1	> 50000 nM	> 50000 nM	> 50000 nM	> 50000 nM	> 50000 nM	35700 nM	> 50000 nM	> 50000 nM	–	–	–	–
O=C(c1ccc(Br)cc1)c1nc(-c2ccc(Br)cc2)c[nH]1	17800 nM	26300 nM	13200 nM	16900 nM	25500 nM	25000 nM	14400 nM	18900 nM	–	–	–	–
COc1ccc(C(=O)c2nc(-c3cc(OC)c(OC)c(OC)c3)c[nH]2)cc1	11400 nM	36000 nM	5680 nM	708 nM	> 50000 nM	35400 nM	11000 nM	10400 nM	–	–	–	–
COc1cc(C(=O)c2nc(-c3ccccc3)cn2C2CCCC2)cc(OC)c1OC	161 nM	56 nM	63 nM	51 nM	167 nM	135 nM	134 nM	56 nM	–	–	–	–
CCCc1[nH]c(Cc2cc(OC)c(OC)c(OC)c2)nc1-c1ccccc1	15900 nM	–	–	–	–	–	10900 nM	–	–	–	–	–
COc1cc(C(=O)c2nc(-c3cc(OC)c(OC)c(OC)c3)c[nH]2)cc(OC)c1OC	> 50000 nM	> 50000 nM	> 50000 nM	> 50000 nM	> 50000 nM	> 50000 nM	> 50000 nM	> 50000 nM	–	–	–	–

Compound	IC50 [1, 5]	IC50 [2]	IC50 (PPC-1)	IC50 (LNCaP)	IC50 (DU-145; Homo sapiens, DU-145, 96 h)	IC50 (A-375)	IC50 (MDA-MB-435)	IC50 (PC-3 [3])	IC50 ([1]; mda-mb-435/lcc6 mdr1)	IC50 (DU-145; du-145)	Activity (PC-3 [4])	Activity (PC-3 [4]; record 2)
COc1cc(Cc2nc(-c3ccccc3)c[nH]2)cc(OC)c1OC	–	–	–	–	–	10200 nM	–	–	–	–	–	–
COc1cc(-c2c[nH]c(C(=O)c3ccc(Br)cc3)n2)cc(OC)c1OC	161 nM	177 nM	106 nM	131 nM	429 nM	136 nM	186 nM	371 nM	–	–	–	–
COc1cc(-c2c[nH]c(C(=O)c3ccc(N(C)C)cc3)n2)cc(OC)c1OC	40600 nM	46100 nM	–	–	–	47900 nM	29200 nM	–	–	–	–	–
O=C(c1ccc(C(F)(F)F)cc1)c1nc(-c2ccc(C(F)(F)F)cc2)c[nH]1	26500 nM	> 50000 nM	> 50000 nM	> 50000 nM	> 50000 nM	> 50000 nM	> 50000 nM	> 50000 nM	–	–	–	–
COc1cc(C(=O)c2nc(-c3ccc(F)cc3)c[nH]2)cc(OC)c1OC	263 nM	298 nM	134 nM	114 nM	353 nM	197 nM	320 nM	196 nM	–	–	–	–
COc1cc(C(=O)c2nc(-c3ccc(C)cc3)c[nH]2)cc(OC)c1OC	21 nM	14 nM	–	13 nM	–	13 nM	27 nM	–	–	–	–	–
COc1cc(C(=O)c2c[nH]c(-c3ccc(C(C)(C)C)cc3)n2)cc(OC)c1OC	3070 nM	–	294 nM	423 nM	1700 nM	–	3690 nM	436 nM	–	–	–	–
COc1cc(C(=O)c2nc(-c3ccc(O)cc3)c[nH]2)cc(OC)c1OC	455 nM	549 nM	122 nM	219 nM	518 nM	487 nM	669 nM	155 nM	–	–	–	–
CCc1[nH]c(C(=O)c2cc(OC)c(OC)c(OC)c2)nc1-c1ccccc1	5110 nM	5510 nM	2080 nM	2030 nM	5080 nM	2150 nM	8800 nM	3650 nM	–	–	–	–
COc1cc(C(=O)c2nc(-c3ccccc3)c(C)[nH]2)cc(OC)c1OC	1590 nM	1900 nM	860 nM	938 nM	2000 nM	1300 nM	1630 nM	1620 nM	–	–	–	–
CCCn1cc(-c2ccccc2)nc1C(=O)c1cc(OC)c(OC)c(OC)c1	44 nM	14 nM	10 nM	49 nM	72 nM	42 nM	37 nM	26 nM	–	–	–	–
COc1cc(Cc2nc(-c3ccccc3)c(-c3ccccc3)[nH]2)cc(OC)c1OC	> 50000 nM	–	–	–	–	–	> 50000 nM	–	–	–	–	–
CCc1[nH]c(Cc2cc(OC)c(OC)c(OC)c2)nc1-c1ccccc1	> 50000 nM	–	–	–	–	–	> 50000 nM	–	–	–	–	–
COc1cc(C(=O)c2nc(-c3ccccc3)cn2C(C)C)cc(OC)c1OC	44 nM	23 nM	15 nM	62 nM	114 nM	38 nM	18 nM	53 nM	–	–	–	–
O=C(c1ccc(F)cc1)c1nc(-c2ccc(F)cc2)c[nH]1	> 50000 nM	> 50000 nM	> 50000 nM	> 50000 nM	> 50000 nM	> 50000 nM	> 50000 nM	> 50000 nM	–	–	–	–
O=C(c1ccc(O)cc1)c1nc(-c2ccc(O)cc2)c[nH]1	21400 nM	48200 nM	–	–	–	38800 nM	48000 nM	–	–	–	–	–
COc1cc(-c2c[nH]c(C(=O)c3ccc(O)cc3)n2)cc(OC)c1OC	> 50000 nM	> 50000 nM	–	–	–	> 50000 nM	> 50000 nM	–	–	–	–	–
COc1cc(Cc2nc(-c3ccccc3)c(C)[nH]2)cc(OC)c1OC	–	–	–	–	–	> 50000 nM	–	–	–	–	–	–
CCc1ccc(-c2nc(C(=O)c3cc(OC)c(OC)c(OC)c3)c[nH]2)cc1	27 nM	–	15 nM	–	25 nM	14 nM	25 nM	13 nM	–	–	Dose-dependent effect	<=70%
